Published values gathered from unrelated publications.
Protocols differ between the studies behind these lines.
RPS6KA4: Ribosomal protein S6 kinase alpha-4 (RPS6KA4, Homo sapiens, UniProt O75676)
RPS6KA4 C-terminal kinase domain: Ribosomal protein S6 kinase alpha-4, C-terminal kinase domain (RPS6KA4, Homo sapiens, UniProt O75676)

SMILES | target | read-out | action | technique | tested at | quantity | result
Cn1cc(-c2cc(F)cc(N3CCn4c(cc5c4CCCC5)C3=O)c2CO)cc(Nc2ccc(N3CCN(C4COC4)CC3)cn2)c1=O | RPS6KA4 | enzyme activity | inhibitor | – | 0.1 µM | inhibition | 15%
Nc1ncc(-c2nc(N3CCOCC3)nc(N3CCOCC3)n2)c(C(F)F)n1 | RPS6KA4 C-terminal kinase domain | binding | – | competition with immobilised ligand | 10 µM | remaining binding | 63%
N#CC1(c2ccccn2)CCN(Cc2cc(C(=O)O)c(=O)n3ccccc23)CC1 | RPS6KA4 C-terminal kinase domain | cell-free assay | – | competition with immobilised ligand | 1 µM | remaining binding | 65%
O=c1[nH]c2ccccc2n1C1CCN(Cc2ccc(-c3[nH]c4cc5ncnc5cc4nc3-c3ccccc3)cc2)CC1 | RPS6KA4 | cell-free assay | – | – | 0.5 µM | remaining signal | 98.8%
Cn1cncc1[C@](O)(COc1ccc(C#N)cc1-c1ccc(OC(F)(F)F)cc1)c1ccc(C#N)cc1 | RPS6KA4 C-terminal kinase domain | cell-free assay | – | competition with immobilised ligand | 1 µM | remaining binding | 76%
Cn1cc(-c2cccc(N3CCc4c(sc5c4CC(C)(C)C5)C3=O)c2CO)cc(Nc2ccncn2)c1=O | RPS6KA4 | enzyme activity | inhibitor | – | 1 µM | inhibition | 3%
Cc1nn(C)cc1-c1nc2c(N3CCN(Cc4ccc(Cl)cc4)CC3)c(Cl)cnc2[nH]1 | Ribosomal protein S6 kinase alpha-4, N-terminal kinase domain (RPS6KA4, Homo sapiens, UniProt O75676) | binding | – | competition with immobilised ligand | 1 µM | remaining binding | 62%
CC(C)(C)c1cc(C=C(C#N)C#N)cc(Br)c1O | RPS6KA4 | enzyme activity | inhibitor | – | 0.5 µM | remaining activity | 90.9%
